From ChEMBL document CHEMBL1140605, “Ester-based precursors to increase the bioavailability of quercetin” (J Med Chem, 2007)

Tests used:
[1] = Solubility in Hanks balanced salt solution at 1 mg after 24 hrs; type: physicochemical
[2] = Chemical stability assessed as half life of hydrolysis; type: physicochemical
How it was run: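 UV-vis spectra (190-500 nm) followed in PBS (20 mM, pH 7.0, ionic strength 0.1 M with KCl)/CH₃CN 1:1 at 25 °C. The reaction was started by adding substrate freshly dissolved in acetonitrile, to a final (3-8) × 10^-5 M. Observed first- and second-step hydrolysis rate constants came from fitting the spectral data to a kinetic equation, and half-life was derived from them.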

[3] = Permeability from apical to basolateral side of dog MDCK2 cell monolayer assessed as intact drug level in basolateral compartment after 6 hrs; type: ADME, cell-based, Canis lupus familiaris; conditions: mdck-ii
How it was run: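 MDCK-2 monolayers were grown in DMEM with 10% FBS, seeded at 5 × 10⁵ cells/cm² on 24-mm Transwell inserts, and used at TER 100-300 Ω·cm² (10-20 days). Apical dosing was formally 30-50 µM compound in HBSS with 0.1% DMSO. After 6 h, basolateral solution was analysed by HPLC-UV at 300/370 nm and quantified against standard curves (quantification limit 0.2 µM).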

[4] = system: Caco-2; experiment: Permeability from apical to basolateral side of human Caco-2 cell monolayer assessed as intact drug level in basolateral compartment after 6 hrs; type: ADME, cell-based; conditions: caco-2, 6 h
How it was run: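 Caco-2 cells were cultured in DMEM with 10% FBS, seeded at 3 × 10⁵ cells/cm² on 24-mm Transwell inserts, and tested at TER 1.5-2 kΩ·cm² (10-20 days). Compound at formally 30-50 µM in HBSS with 0.1% DMSO was placed apically. Basolateral content at 6 h was measured by HPLC-UV (300/370 nm) against standard curves; quantification limit 0.2 µM.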

[5] = Permeability from apical to basolateral side of dog MDCK1 cell monolayer assessed as intact drug level in basolateral compartment after 6 hrs; type: ADME, cell-based, Canis lupus familiaris; conditions: mdck1, 6 h
How it was run: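 MDCK-1 cells in DMEM with 10% FBS were seeded at 3 × 10⁵ cells/cm² on 24-mm Transwell inserts and used at TER ~10-15 kΩ·cm² (10-20 days). Compound was applied apically at formally 30-50 µM in HBSS with 0.1% DMSO. Basolateral fluid was taken at 6 h and quantified by HPLC-UV (300/370 nm) against standard curves; quantification limit 0.2 µM.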

SMILES | solubility at 24 h [1] [µM] | further results
CC(=O)Oc1cc(OC(C)=O)c2c(=O)c(OC(C)=O)c(-c3ccc(OC(C)=O)c(OC(=O)CCCCCNC(=O)OC(C)(C)C)c3)oc2c1 | 3.9 | –
CC(C)(C)OC(=O)NCCCCCC(=O)Oc1cc(-c2oc3cc(O)cc(O)c3c(=O)c2O)ccc1O | – | t1/2 [2]: 3.67 h
CC(=O)Oc1cc(OC(C)=O)c2c(=O)c(OC(C)=O)c(-c3ccc(OC(C)=O)c(OC(=O)CCCNC(=O)OC(C)(C)C)c3)oc2c1 | 2.5 | –
CC(C)(C)OC(=O)NCCCC(=O)Oc1cc(-c2oc3cc(O)cc(O)c3c(=O)c2O)ccc1O | – | t1/2 [2]: 2.08 h
CC(=O)Oc1cc(OC(C)=O)c2c(=O)c(OC(C)=O)c(-c3ccc(OC(C)=O)c(OC(C)=O)c3)oc2c1 | 1.1 | Activity [3]: 0.5%
CC(=O)Oc1cc(OC(C)=O)c2c(=O)c(OC(C)=O)c(-c3ccc(OC(C)=O)c(OC(=O)c4ccc(NC(=O)OC(C)(C)C)cc4)c3)oc2c1 | 0.4 | –
Nc1ccc(C(=O)Oc2cc(-c3oc4cc(O)cc(O)c4c(=O)c3O)ccc2O)cc1 | 1.5 | –
CC(=O)Oc1cc(OC(C)=O)c2c(=O)c(OC(C)=O)c(-c3ccc(OC(C)=O)c(OC(=O)[C@H]4CC[C@@H](NC(=O)OC(C)(C)C)CC4)c3)oc2c1 | 0.8 | –
CC(C)(C)OC(=O)N[C@H]1CC[C@@H](C(=O)Oc2cc(-c3oc4cc(O)cc(O)c4c(=O)c3O)ccc2O)CC1 | – | t1/2 [2]: 3.31 h
CC(=O)Oc1cc(OC(C)=O)c2c(=O)c(OC(C)=O)c(-c3ccc(OC(C)=O)c(OC(=O)[C@@H](C)NC(=O)OC(C)(C)C)c3)oc2c1 | 12 | –
CC(C)(C)OC(=O)Nc1ccc(C(=O)Oc2cc(-c3oc4cc(O)cc(O)c4c(=O)c3O)ccc2O)cc1 | 0.4 | –
CC(=O)Oc1cc(OC(C)=O)c2c(=O)c(OC(C)=O)c(-c3ccc(OC(C)=O)c(OC(=O)c4ccc(N)cc4)c3)oc2c1 | 1 | –
O=c1c(O)c(-c2ccc(O)c(O)c2)oc2cc(O)cc(O)c12 [QUERCETIN] | 2.3 | Activity [4]: 1%; Activity [3]: 2.7%; Activity [5]: 0.9%
